# Key:
# [1] = molecular target: Aldo-keto reductase family 1 member B1 (Rattus norvegicus) (UniProt P07943); test: Inhibition of rat aldose reductase activity at 100 uM.
# Procedure, shortened: (§1)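 Crude rat lens enzyme: 50 lenses homogenized in distilled water and spun at 10000 rpm for 10 min at 0–5 °C. Supernatant diluted so the control rate was 0.010 ± 0.002 A/min. Reaction in 0.1 M phosphate pH 6.2 with 0.104 mM NADPH, started with 10 mM DL-glyceraldehyde. NADPH loss read at 340 nm for 3.0 min against a glyceraldehyde-free blank. Inhibitor tested at 100 μM; % inhibition vs substrate-only control, reported with SEM.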
# [2] = molecular target: Aldo-keto reductase family 1 member B1 (Rattus norvegicus, UniProt P07943); test: Inhibition of rat aldose reductase enzyme.
# Procedure, shortened: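 Rat lens supernatant (homogenized in water, spun at 0–5 °C, diluted to a control rate of 0.010 ± 0.002 A/min). Assayed in 0.1 M phosphate pH 6.2, 0.104 mM NADPH, 10 mM DL-glyceraldehyde, following A340 decrease for 3.0 min. Four inhibitor concentrations, three determinations each. IC50 from least-squares fit of the log dose-response curve.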
# [3] = molecular target: Aldo-keto reductase family 1 member B1 (Rattus norvegicus) (UniProt P07943); test: Compound was tested for percent inhibition of aldose reductase inhibitory activity using rat lens assay at concentration of 100 uM; procedure, shortened: as §1
Compound,inhibition [1] [%],IC50 [2] [µM],inhibition [3] [%]
O=C(O)CNS(=O)(=O)c1ccc(N/C(S)=N/c2ccccc2)cc1,65,8.42,
CN(C)c1ccc(S(=O)(=O)NCC(=O)O)cc1,80,10.9,
O=C(O)CNS(=O)(=O)c1ccc(NC(=O)OCc2ccccc2)cc1,82,6.03,
O=C(O)CNS(=O)(=O)c1ccc(NC(=O)CCc2ccccc2)cc1,86,11.5,
Nc1ccc(S(=O)(=O)NCC(=O)O)cc1,76,16,
O=C(O)CNS(=O)(=O)c1ccc(NC(=O)COc2ccccc2)cc1,87,2.64,
O=C(O)CNS(=O)(=O)c1ccc(NC(=O)COCc2ccccc2)cc1,79,3.5,
Nc1ccccc1S(=O)(=O)NCC(=O)O,74,38,
Nc1cccc(S(=O)(=O)NCC(=O)O)c1,73,29,
O=C(O)CNS(=O)(=O)c1ccc(NCc2ccccc2)cc1,71,7.04,
CC(=O)Nc1ccc(S(=O)(=O)NCC(=O)O)cc1,88,4.22,

# The next lines start with the values.
inhibition [1] [%],IC50 [2] [µM],inhibition [3] [%],Compound
81,0.41,,O=C(O)CNS(=O)(=O)c1ccc(NC(=O)c2ccccc2)cc1
72,0.69,,O=C(O)CNS(=O)(=O)c1ccc(NC(=O)/C=C/c2ccccc2)cc1
52,78,,O=C(O)CNS(=O)(=O)c1ccccc1NC(=O)c1ccccc1
83,2.75,,O=C(O)CNS(=O)(=O)c1ccc(NC(=O)Nc2ccccc2)cc1
79,7.12,,O=C(O)CNS(=O)(=O)c1cccc(NC(=O)c2ccccc2)c1
,2.17,100,O=C(O)CNS(=O)(=O)c1ccc(NC(=O)Cc2ccccc2)cc1

# Source: ChEMBL document CHEMBL1123833, “Novel inhibitors of rat lens aldose reductase: N-[[(substituted amino)phenyl]sulfonyl]glycines” (J Med Chem, 1987)
